One assay deals with CCRF-CEM. The assay is described as follows: Cytotoxicity against human CCRF-CEM cells after 48 hrs by MTT assay. The assay is classed as functional, cell-based. The procedure, abridged: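 CCRF-CEM cells grown in RPMI 1640 with 10% FBS and penicillin/streptomycin at 37 °C, 5% CO₂. Seeded at 2×10^5 cells/mL and exposed to graded doses from DMSO stock, in quintuplicate, for 48 h. MTT (5 mg/mL) added for 4 h, formazan dissolved in DMSO and read at 490 nm. IC50 is the concentration giving 50% growth inhibition.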
On the technique in general: Tetrazolium assays rely on reduction of a dye to a coloured formazan, in cell work by metabolically active cells.

For a further assay, the system named is A549. The assay is described as follows: Cytotoxicity against human A549 cells after 48 hrs by MTT assay. The assay is classed as functional, cell-based. The note with it: A549, 48 h. The procedure, abridged: (§1)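 A549, HepG2 and MCF7 cells grown in DMEM with 10% FBS and penicillin/streptomycin at 37 °C, 5% CO₂. Seeded at 2×10^5 cells/mL and treated with graded doses from DMSO stock, in quintuplicate, for 48 h. MTT added for 4 h, formazan dissolved in DMSO and read at 490 nm. IC50 is the concentration giving 50% growth inhibition.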

A further assay has as its system HepG2. The assay is described as follows: Cytotoxicity against human HepG2 cells after 48 hrs by MTT assay. The class given is functional, cell-based. Conditions: HepG2, 48 h. A digest of the protocol:
as §1

For a further assay, the system named is MCF7. Put plainly: Cytotoxicity against human MCF7 cells after 48 hrs by MTT assay. The assay is classed as functional, cell-based. The note with it: MCF7, 48 h. The procedure, abridged:
as §1

Assay [1] deals with Calf thymus DNA. Put plainly: Binding affinity to calf thymus DNA assessed as intercalation by UV-vis spectral analysis. The class given is nucleic-acid assay. The note with it: Bos taurus. A digest of the protocol:
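Compound at 40 μM titrated with ct DNA at 0–80 μM in 10 mM Tris-HCl, 50 mM NaCl, pH 7.2. Incubated 5 min, then spectra read in a 1.0 cm quartz cell. Kb obtained from a plot of [DNA]/(εa−εf) against [DNA], with DNA concentration in base pairs.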

Assay [2] concerns Calf thymus DNA. Put plainly: Binding affinity to calf thymus DNA assessed as intercalation at 20 uM by fluorescence emission spectral analysis. Conditions: Bos taurus. The class given is nucleic-acid assay. A digest of the protocol: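 Compound at about 20 μM final (from 5 mM DMSO stock) in 10 mM Tris-HCl, 50 mM NaCl, pH 7.2, with or without ct DNA at 20 or 40 μM final. Emission recorded after equilibrium on excitation at 380 nm. DNA concentration set by A260 (6600 M⁻¹ cm⁻¹ per phosphate; A260:A280 1.87).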

Assay [3] concerns the target T1, DNA topoisomerase 1 (Homo sapiens) (UniProt P11387).
T1 sequence (whole entry): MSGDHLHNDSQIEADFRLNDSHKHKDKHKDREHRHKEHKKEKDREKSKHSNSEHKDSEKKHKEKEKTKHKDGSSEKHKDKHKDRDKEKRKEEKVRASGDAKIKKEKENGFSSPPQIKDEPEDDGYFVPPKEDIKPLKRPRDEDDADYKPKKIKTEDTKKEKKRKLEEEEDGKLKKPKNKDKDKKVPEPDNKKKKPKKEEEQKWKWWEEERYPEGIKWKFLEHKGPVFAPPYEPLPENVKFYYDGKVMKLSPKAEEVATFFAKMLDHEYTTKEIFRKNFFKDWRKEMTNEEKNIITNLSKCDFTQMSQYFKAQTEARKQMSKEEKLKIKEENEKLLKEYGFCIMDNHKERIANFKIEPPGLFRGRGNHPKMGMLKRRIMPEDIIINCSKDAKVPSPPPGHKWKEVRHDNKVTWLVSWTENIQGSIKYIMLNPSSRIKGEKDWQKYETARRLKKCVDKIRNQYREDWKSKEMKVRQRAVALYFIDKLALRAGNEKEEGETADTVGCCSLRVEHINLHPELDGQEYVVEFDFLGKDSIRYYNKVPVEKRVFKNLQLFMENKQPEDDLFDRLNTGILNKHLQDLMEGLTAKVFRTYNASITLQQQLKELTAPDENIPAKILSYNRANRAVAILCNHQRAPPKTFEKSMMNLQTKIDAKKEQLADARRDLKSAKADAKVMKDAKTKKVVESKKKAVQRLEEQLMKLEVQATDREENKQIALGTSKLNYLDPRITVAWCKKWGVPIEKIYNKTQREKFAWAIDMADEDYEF
Put plainly: Inhibition of human recombinant DNA topoisomerase 1-mediated DNA cleavage assessed as relaxation of supercoiled pBR322 plasmid DNA at 50 uM […] by ethidium bromide staining. The procedure, abridged: (§2)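 pBR322 (100 ng) incubated with 1.0 unit recombinant human topoisomerase I, with or without compound (10–50 or 250 μM), for 30 min at 37 °C. DMSO control included. Products run on 1% agarose in TAE at 100 V for 25 min and stained with ethidium bromide.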

Assay [4] deals with T1, DNA topoisomerase 1 (Homo sapiens). The assay is described as follows: Inhibition of human recombinant DNA topoisomerase 1-mediated DNA cleavage assessed as relaxation of supercoiled pBR322 plasmid DNA at 250 uM […] by ethidium bromide staining. The procedure, abridged:
as §2

The source made the active and inactive calls. No cut-off for these calls is given here.

As a reminder, the IC50 is the concentration at which inhibition is half-maximal. High values mean weaker potency, low ones greater potency. In the case of `COc1cc(Cn2c3ccccc3c(=O)c3cc(NC(=O)CCN4CCCC4)ccc32)cc(OC)c1`, the IC50 in the assay on CCRF-CEM is 280 nM; with A549 it was 25900 nM; in the assay on HepG2, 4000 nM; with MCF7, 5700 nM. Also, in the assay on Calf thymus DNA [1], the Kb amounted to 5 ×10⁴ /M. The result (in the assay with Calf thymus DNA [2]; in assay [4]) was Active. The result in assay [3] was inactive.
`COc1cc(Cn2c3ccccc3c(=O)c3cc(NC(=O)CCN4CCOCC4)ccc32)cc(OC)c1` had an IC50 in the assay on CCRF-CEM of 3010 nM. For the same molecule, the result in assay [3] was inactive. Besides, the result in assay [4] was Active.
With `COc1cc(Cn2c3ccccc3c(=O)c3cc(NC(=O)CN)ccc32)cc(OC)c1`, the IC50 stood at 390 nM with CCRF-CEM, 3400 nM in the assay on A549, 6500 nM in the assay on HepG2 and 11700 nM in the assay with MCF7. For the same molecule, the Kb in the assay on Calf thymus DNA [1] amounted to 1.5 ×10⁵ /M. The outcome (in the assay with Calf thymus DNA [2]; in assay [3]) was Active.
Molecule `COc1cc(Cn2c3ccccc3c(=O)c3cc(NC(=O)C(C)N)ccc32)cc(OC)c1` (stereo unspecified) gave an IC50 in the assay with CCRF-CEM of 610 nM. Besides, the outcome in assay [3] was inactive. In assay [4], the outcome was Active.
Molecule `COc1cc(Cn2c3ccccc3c(=O)c3cc(NC(=O)CCN(C)C)ccc32)cc(OC)c1` gave an IC50 in the assay on CCRF-CEM of 910 nM. Further, in assay [3], the result was inactive. Besides, the outcome in assay [4] was Active.
In turn, `COc1cc(Cn2c3ccccc3c(=O)c3cc(NC(=O)CCN4CCCCC4)ccc32)cc(OC)c1` came in with an IC50 in the assay with CCRF-CEM of 600 nM. In assay [3], the result was inactive. The result in assay [4] was Active.
Taken in the same sequence, the figures for `COc1cc(Cn2c3ccccc3c(=O)c3cc(NC(=O)CCN)ccc32)cc(OC)c1` were 2550 nM, “inactive” and “Active”.
Taken in the same sequence, the figures for `CCN(CC)CCC(=O)Nc1ccc2c(c1)c(=O)c1ccccc1n2Cc1cc(OC)cc(OC)c1` were 720 nM, “inactive” and “Active”.
The molecule `COc1cc(Cn2c3ccccc3c(=O)c3cc(NC(=O)CCN(CCO)CCO)ccc32)cc(OC)c1` came in with an IC50 in the assay with CCRF-CEM of 950 nM. Also, the outcome in assay [3] was inactive. Also, the result in assay [4] was Active.
For the molecule `COc1cc(Cn2c3ccccc3c(=O)c3cc(NC(=O)C(N)CCCCN)ccc32)cc(OC)c1` (stereo unspecified), the IC50 in the assay on CCRF-CEM stood at 750 nM. The result in assay [3] was inactive. For the same molecule, in assay [4], the result was Active.
Consider `COc1cc(Cn2c3ccccc3c(=O)c3ccccc32)cc(OC)c1`, for which, in assay [3], the result was inactive. For the same molecule, in assay [4], the result was Active.
For `COc1cc(Cn2c3ccccc3c(=O)c3cc(NC(=O)CCN4CCC(O)CC4)ccc32)cc(OC)c1`, the IC50 with CCRF-CEM came out at 640 nM. Besides, the outcome in assay [3] was inactive. In addition, in assay [4], the outcome was Active.
For `COc1cc(Cn2c3ccccc3c(=O)c3cc(NC(=O)CCCN)ccc32)cc(OC)c1` the same measures were 670 nM, “inactive” and “Active”.
`COc1cc(Cn2c3ccccc3c(=O)c3cc(NC(=O)CCCCCN)ccc32)cc(OC)c1` displayed an IC50 with CCRF-CEM of 750 nM. The result in assay [3] was inactive. Moreover, the outcome in assay [4] was Active.
As for `COc1cc(Cn2c3ccccc3c(=O)c3cc(NC(=O)CCCCN)ccc32)cc(OC)c1`, the midpoint of inhibition with CCRF-CEM, the IC50, lay at 1190 nM. In assay [3], the result was inactive. For the same molecule, the outcome in assay [4] was Active.
`COc1cc(Cn2c3ccccc3c(=O)c3cc(NC(=O)C(N)C(C)C)ccc32)cc(OC)c1` (stereo unspecified) displayed an IC50 in the assay with CCRF-CEM of 810 nM. For the same molecule, the outcome in assay [3] was inactive. Moreover, in assay [4], the result was Active.

Values taken from ChEMBL document CHEMBL1268891, “Novel synthetic 2-amino-10-(3,5-dimethoxy)benzyl-9(10H)-acridinone derivatives as potent DNA-binding antiproliferative agents” (Bioorg Med Chem, 2010).
